# Measured values published in PMC9975633 (Chinese Herbal Medicines, 2022).
# Key:
# [1] = tested on: MRP; test: Effect of MK-571; format: in vitro ADME, human; conditions: 0.1 mg/mL SKE + 100 μmol/L MK-571; Caco-2; Fig. 4
# Outline: (§1)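 Caco-2 cells were seeded at 1×10^5/cm² on 0.4 µm inserts and grown about 20 d in DMEM with 10% FBS, then used once TEER exceeded 500 Ω·cm². After a 15 min HBSS equilibration, 0.1 mg/mL extract plus 100 µmol/L inhibitor was dosed AP or BL at 37 °C with 50 r/min shaking. Receiver was sampled with replacement and four anthraquinones were quantified by HPLC. Papp came from the slope, ER = Papp(B-A)/Papp(A-B), n=3.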
# [2] = tested on: rat different intestinal segments; test: In situ single-pass intestinal perfusion in rats; format: in vivo, Sprague-Dawley rats; conditions: same tested intestinal segment
# Outline: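 Male Sprague-Dawley rats (250 ± 50 g) were fasted overnight, anesthetized, and ~10 cm duodenum, jejunum or colon segments were cannulated and flushed with 37 °C saline. Krebs-Ringer perfusate held 22.50 mg/mL extract or matched pure anthraquinones (DMSO <1.0%). Flow was 1 mL/min for 5 min, then 0.2 mL/min for 30 min equilibration. Outflow was collected every 15 min to 120 min and analysed by HPLC. Peff was calculated from gravimetrically corrected volumes and segment length/radius.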
# [3] = target: P-gp (Homo sapiens, UniProt P08183); test: Effect of verapamil; format: in vitro ADME; conditions: 0.1 mg/mL SKE + 100 μmol/L verapamil; Caco-2; Fig. 4
# Chain of P-gp (P08183 whole entry): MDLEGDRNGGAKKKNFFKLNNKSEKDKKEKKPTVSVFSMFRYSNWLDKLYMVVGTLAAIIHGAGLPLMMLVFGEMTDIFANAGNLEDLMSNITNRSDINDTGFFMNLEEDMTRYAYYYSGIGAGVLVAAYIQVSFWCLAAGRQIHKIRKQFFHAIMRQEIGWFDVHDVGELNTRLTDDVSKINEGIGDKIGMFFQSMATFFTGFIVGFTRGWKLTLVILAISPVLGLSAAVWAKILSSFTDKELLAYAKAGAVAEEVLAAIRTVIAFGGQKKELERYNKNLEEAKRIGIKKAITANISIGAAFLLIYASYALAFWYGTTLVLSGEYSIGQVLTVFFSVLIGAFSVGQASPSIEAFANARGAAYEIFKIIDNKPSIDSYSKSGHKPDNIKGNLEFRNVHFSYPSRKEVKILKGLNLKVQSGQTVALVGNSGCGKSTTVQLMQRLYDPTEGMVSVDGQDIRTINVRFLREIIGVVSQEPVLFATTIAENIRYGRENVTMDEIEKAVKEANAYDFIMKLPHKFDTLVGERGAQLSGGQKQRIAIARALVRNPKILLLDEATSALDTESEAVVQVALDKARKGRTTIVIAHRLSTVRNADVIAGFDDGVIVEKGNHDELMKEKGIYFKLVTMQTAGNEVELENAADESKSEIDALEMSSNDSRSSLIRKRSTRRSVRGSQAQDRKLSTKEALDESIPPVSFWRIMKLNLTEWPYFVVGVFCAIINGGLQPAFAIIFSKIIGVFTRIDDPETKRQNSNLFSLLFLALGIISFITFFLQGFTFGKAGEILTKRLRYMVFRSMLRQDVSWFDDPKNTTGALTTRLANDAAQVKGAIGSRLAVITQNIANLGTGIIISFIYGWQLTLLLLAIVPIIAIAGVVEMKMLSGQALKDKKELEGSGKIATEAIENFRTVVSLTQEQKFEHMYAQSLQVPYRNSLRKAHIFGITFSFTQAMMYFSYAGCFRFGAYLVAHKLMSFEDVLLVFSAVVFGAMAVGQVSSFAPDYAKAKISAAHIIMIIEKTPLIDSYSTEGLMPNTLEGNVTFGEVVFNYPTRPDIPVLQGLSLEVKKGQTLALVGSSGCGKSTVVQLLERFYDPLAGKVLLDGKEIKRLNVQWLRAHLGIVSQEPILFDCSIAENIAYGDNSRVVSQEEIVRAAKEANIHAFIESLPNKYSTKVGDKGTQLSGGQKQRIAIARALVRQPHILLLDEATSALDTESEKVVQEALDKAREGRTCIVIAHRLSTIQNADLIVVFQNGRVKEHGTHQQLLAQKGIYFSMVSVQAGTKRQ
# Outline: as §1
# [4] = tested on: Caco-2 cell monolayer; test: Bidirectional transport of SKE and RAI in Caco-2 cell monolayer model; format: in vitro ADME, human; conditions: Caco-2; for Cumulative transport mass (AP-BL): in SKE 0.025, 0.05, 0.1 mg/mL over time, Fig. 3
# [5] = as above; format: in vitro ADME, human; conditions: human; for Papp A→B at 0.05 mg/mL / Papp A→B at 0.1 mg/mL / Papp A→B at 0.025 mg/mL: Caco-2, Papp(A-B), Caco-2, AP-BL; for Papp A→B at 0.05 mg/mL / Papp A→B at 0.1 mg/mL / Papp A→B at 0.025 mg/mL / Papp B→A at 0.05 mg/mL / Papp B→A at 0.1 mg/mL / Papp B→A at 0.025 mg/mL: mean ± SD, n = 3; for Papp B→A at 0.05 mg/mL / Papp B→A at 0.1 mg/mL / Papp B→A at 0.025 mg/mL: Caco-2, Papp(B-A), Caco-2, BL-AP; for efflux ratio at 0.05 mg/mL / efflux ratio at 0.1 mg/mL / efflux ratio at 0.025 mg/mL: Caco-2, ER, ER=Papp(B-A)/Papp(A-B)
# [6] = ref Wang, Yang, & Song, 2001; cited from earlier work
# [7] = in RAI, contents as in 0.05 mg/mL SKE
# [8] = in RAI, contents as in 0.1 mg/mL SKE
"ER after addition of MK571, compared with SKE group [1]",Peff in RAI compared with SKE [2],"ER after addition of verapamil, compared with SKE group [3]",Cumulative transport mass (AP-BL) [4],"Papp A→B at 0.05 mg/mL [5, 7]","Papp A→B at 0.1 mg/mL [5, 8]",Papp A→B at 0.025 mg/mL ([5]; in SKE),"Papp A→B at 0.05 mg/mL ([5]; in SKE, 0.05 mg/mL)","Papp A→B at 0.1 mg/mL ([5]; in SKE, 0.1 mg/mL)","Papp B→A at 0.05 mg/mL [5, 7]","Papp B→A at 0.1 mg/mL [5, 8]",Papp B→A at 0.025 mg/mL ([5]; in SKE),"Papp B→A at 0.05 mg/mL ([5]; in SKE, 0.05 mg/mL)","Papp B→A at 0.1 mg/mL ([5]; in SKE, 0.1 mg/mL)","efflux ratio at 0.05 mg/mL [5, 7]","efflux ratio at 0.1 mg/mL [5, 8]",efflux ratio at 0.025 mg/mL ([5]; in SKE),"efflux ratio at 0.05 mg/mL ([5]; in SKE, 0.05 mg/mL)","efflux ratio at 0.1 mg/mL ([5]; in SKE, 0.1 mg/mL)",Structure (SMILES),pKa [6],also measured
decreased,higher than those in SKE,reduced the most,time- and concentration-dependent,15.1 ± 1.54 ×10⁻⁶ cm/s,14.3 ± 1.06 ×10⁻⁶ cm/s,19.6 ± 2.04 ×10⁻⁶ cm/s,19.4 ± 1.47 ×10⁻⁶ cm/s,17.6 ± 0.74 ×10⁻⁶ cm/s,16.1 ± 1.83 ×10⁻⁶ cm/s,17.3 ± 0.79 ×10⁻⁶ cm/s,24 ± 0.59 ×10⁻⁶ cm/s,23.4 ± 1.56 ×10⁻⁶ cm/s,19.4 ± 1.65 ×10⁻⁶ cm/s,,,,,,"O=C1c2cccc(O)c2C(=O)c2c(O)cc(CO)cc21 [Aloe-emodin, aloe-emodin]",8.64,
reduced the most,higher than those in SKE,decreased,time- and concentration-dependent,8.99 ± 0.44 ×10⁻⁶ cm/s,7.97 ± 1.06 ×10⁻⁶ cm/s,6.23 ± 0.86 ×10⁻⁶ cm/s,6.87 ± 0.23 ×10⁻⁶ cm/s,6.63 ± 0.48 ×10⁻⁶ cm/s,15.7 ± 1.05 ×10⁻⁶ cm/s,13.2 ± 0.67 ×10⁻⁶ cm/s,13.8 ± 0.65 ×10⁻⁶ cm/s,13.9 ± 0.86 ×10⁻⁶ cm/s,10.7 ± 0.15 ×10⁻⁶ cm/s,1.75,1.66,2.22,2.02,1.61,"Cc1cc(O)c2c(c1)C(=O)c1cccc(O)c1C2=O [Chrysophanol, chrysophanol]",8.58,
decreased,higher than those in SKE,reduced the most,time- and concentration-dependent,7.74 ± 0.61 ×10⁻⁶ cm/s,7.31 ± 0.97 ×10⁻⁶ cm/s,7.4 ± 0.08 ×10⁻⁶ cm/s,6.65 ± 0.16 ×10⁻⁶ cm/s,6.24 ± 0.29 ×10⁻⁶ cm/s,11.5 ± 0.27 ×10⁻⁶ cm/s,11.8 ± 0.66 ×10⁻⁶ cm/s,11.9 ± 1.11 ×10⁻⁶ cm/s,10.6 ± 0.31 ×10⁻⁶ cm/s,9.13 ± 0.42 ×10⁻⁶ cm/s,1.48,1.62,1.6,1.59,1.46,"Cc1cc(O)c2c(c1)C(=O)c1cc(O)cc(O)c1C2=O [Emodin, emodin]",5.70,
,lower than that in SKE,,time- and concentration-dependent,35 ± 1.72 ×10⁻⁶ cm/s,34.2 ± 1.13 ×10⁻⁶ cm/s,27.4 ± 1.47 ×10⁻⁶ cm/s,28.02 ± 0.14 ×10⁻⁶ cm/s,31 ± 2.31 ×10⁻⁶ cm/s,26.6 ± 1.03 ×10⁻⁶ cm/s,30.1 ± 1.37 ×10⁻⁶ cm/s,21 ± 0.4 ×10⁻⁶ cm/s,20.5 ± 0.46 ×10⁻⁶ cm/s,19.8 ± 0.37 ×10⁻⁶ cm/s,0.76,0.88,0.96,0.73,0.64,"O=C(O)c1cc(O)c2c(c1)C(=O)c1cccc(O)c1C2=O [Rhein, rhein]",4.72,"Papp(A-B) as fold of Papp(B-A) ([4]; 0.025 mg/mL SKE): 1.4 fold; Papp(A-B) as fold of Papp(B-A) ([4]; 0.05 mg/mL SKE): 1.6 fold; ER (over all concentrations) ([4]; in RAI, contents as in 0.025-0.1 mg/mL SKE): lower than 1.0; ER (over all concentrations) ([4]; in SKE, 0.025-0.1 mg/mL): lower than 1.0"
